Tests used:
[1] = tested on: BAEC (bovine aorta endothelial) normal cell line; assay: MTT cytotoxicity assay, BAEC normal cells; assay type: cell-based; conditions: 24 h with compound, IC50 ± SEM
Outline: (§1)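 Cells seeded at 5000 per well in Eagle's MEM with 10% fetal calf serum, 2 mM L-glutamine, penicillin and streptomycin, then held 24 h at 37 °C, 5% CO2. Serial concentrations of test compound in DMSO were added for 24 h, with PTX and DOX as references. MTT was added for 4 h at 37 °C. Formazan was dissolved in ethanol and read at 570 nm. Percent inhibition was computed against control and blank.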

[2] = tested on: MCF7 (human breast cancer) cell line; assay: MTT cytotoxicity assay, MCF7; assay type: cell-based; conditions: MCF7, 24 h
Outline: as §1

[3] = tested on: C26 (colon carcinoma) cell line; assay: MTT cytotoxicity assay, C26; assay type: cell-based; conditions: 24 h
Outline: as §1

MCF7 and C26 cell lines = assay: MTT cytotoxicity, stated over both cancer cell lines together; assay type: cell-based; conditions: Homo sapiens, MCF7, read-out: IC50 over MCF7 and C26
Outline: as §1

[4] = tested on: MCF7, A549 (non-small cell lung cancer) and HDFs (non-cancerous human dermal fibroblasts); conditions: doxorubicin value compared for healthy cells ref 20; cited from earlier work

O=[N+]([O-])c1ccc(Nc2nc(N3CCCCC3)nc(N3CCCCC3)n2)cc1 [2e, N-(4-Nitrophenyl)-4,6-di(piperidin-1-yl)-1,3,5-triazin-2-amine]
IC50 ([1]; Bos taurus, BAEC, 24 h): 315 ± 9.53 µM | IC50 [2]: 26.1 ± 1.86 µM | IC50 [3]: 8.28 ± 1.9 µM

Cc1ccc(Nc2nc(Cl)nc(Cl)n2)cc1 [1d, 4,6-Dichloro-N-(p-tolyl)-1,3,5-triazin-2-amine]
IC50 [2]: 0.2 ± 0.11 µM | IC50 [3]: 9.99 ± 0.59 µM

COc1ccc(Nc2nc(N3CCOCC3)nc(N3CCOCC3)n2)cc1 [3c, N-(4-Methoxyphenyl)-4,6-dimorpholino-1,3,5-triazin-2-amine]
IC50 ([1]; Bos taurus, BAEC, 24 h): 2.01 ± 0.59 µM | IC50 [2]: 43.5 ± 4.23 µM | IC50 [3]: 76.8 ± 8.45 µM

Fc1ccc(Nc2nc(N3CCOCC3)nc(N3CCOCC3)n2)cc1 [3b, N-(4-Fluorophenyl)-4,6-dimorpholino-1,3,5-triazin-2-amine]
IC50 ([1]; Bos taurus, BAEC, 24 h): 7.98 ± 0.97 µM | IC50 [2]: 6.19 ± 1.2 µM | IC50 [3]: 24.5 ± 0.86 µM

Fc1ccc(Nc2nc(N3CCCCC3)nc(N3CCCCC3)n2)cc1 [2b, N-(4-Fluorophenyl)-4,6-di(piperidin-1-yl)-1,3,5-triazin-2-amine]
IC50 ([1]; Bos taurus, BAEC, 24 h): 21.2 ± 2.4 µM | IC50 [2]: 32.9 ± 4.23 µM | IC50 [3]: 33.6 ± 1.86 µM

Clc1ccc(Nc2nc(N3CCOCC3)nc(N3CCOCC3)n2)cc1 [3a, N-(4-Chlorophenyl)-4,6-dimorpholino-1,3,5-triazin-2-amine]
IC50 ([1]; Bos taurus, BAEC, 24 h): 41.2 ± 2.55 µM | IC50 [2]: 42.4 ± 4.48 µM | IC50 [3]: 1.21 ± 0.47 µM

O=[N+]([O-])c1ccc(Nc2nc(N3CCOCC3)nc(N3CCOCC3)n2)cc1 [3e, 4,6-Dimorpholino-N-(4-nitrophenyl)-1,3,5-triazin-2-amine]
IC50 [1]: 86.3 ± 6.79 µM | IC50 ([1]; Bos taurus, BAEC, 24 h): 86.2 µM | IC50 [2]: 13.7 ± 1.96 µM | IC50 [3]: 14.7 ± 1.7 µM

COc1ccc(Nc2nc(N3CCCCC3)nc(N3CCCCC3)n2)cc1 [2c, N-(4-Methoxyphenyl)-4,6-di(piperidin-1-yl)-1,3,5-triazin-2-amine]
IC50 ([1]; Bos taurus, BAEC, 24 h): 15.1 ± 1.98 µM | IC50 [2]: 50.9 ± 8.54 µM | IC50 [3]: 99.4 ± 14.1 µM

Fc1ccc(Nc2nc(Cl)nc(Cl)n2)cc1 [1b, 4,6-Dichloro-N-(4-fluorophenyl)-1,3,5-triazin-2-amine]
IC50 [2]: 7.89 ± 1.8 µM | IC50 [3]: 9.1 ± 0.61 µM

O=[N+]([O-])c1ccc(Nc2nc(Cl)nc(Cl)n2)cc1 [1e, 4,6-Dichloro-N-(4-nitrophenyl)-1,3,5-triazin-2-amine]
IC50 [2]: 10.3 ± 1.51 µM | IC50 [3]: 48.3 ± 1.94 µM

CC(=O)O[C@H]1C(=O)[C@@]2(C)[C@H]([C@H](OC(=O)c3ccccc3)[C@]3(O)C[C@H](OC(=O)[C@H](O)[C@@H](NC(=O)c4ccccc4)c4ccccc4)C(C)=C1C3(C)C)[C@]1(OC(C)=O)CO[C@@H]1C[C@@H]2O [PTX, Paclitaxel, reference compound]
IC50 ([1]; Bos taurus, BAEC, 24 h): 2.67 ± 0.41 µM | IC50 [2]: 2.35 ± 0.14 µM | IC50 [3]: 4.32 ± 0.52 µM | IC50 (MCF7 and C26 cell lines): 2.35 to 4.32 µM

COc1cccc2c1C(=O)c1c(O)c3c(c(O)c1C2=O)C[C@@](O)(C(=O)CO)C[C@@H]3O[C@H]1C[C@H](N)[C@H](O)[C@H](C)O1 [DOX, Doxorubicin, reference compound]
IC50 ([1]; Bos taurus, BAEC, 24 h): 4.79 ± 0.53 µM | IC50 [4]: 0.42 µM | IC50 [2]: 10.5 ± 0.86 µM | IC50 [3]: 8.06 ± 1.02 µM | IC50 (MCF7 and C26 cell lines): 8.06 to 10.5 µM

Clc1ccc(Nc2nc(N3CCCCC3)nc(N3CCCCC3)n2)cc1 [2a, N-(4-Chlorophenyl)-4,6-di(piperidin-1-yl)-1,3,5-triazin-2-amine]
IC50 ([1]; Bos taurus, BAEC, 24 h): 49 ± 3.16 µM | IC50 [2]: 23.6 ± 2.56 µM | IC50 [3]: 47.5 ± 2.86 µM

Cc1ccc(Nc2nc(N3CCCCC3)nc(N3CCCCC3)n2)cc1 [2d, 4,6-Di(piperidin-1-yl)-N-(p-tolyl)-1,3,5-triazin-2-amine]
IC50 ([1]; Bos taurus, BAEC, 24 h): 1.84 ± 0.64 µM | IC50 [2]: 6.54 ± 1.16 µM | IC50 [3]: 0.38 ± 0.23 µM

COc1ccc(Nc2nc(Cl)nc(Cl)n2)cc1 [1c, 4,6-Dichloro-N-(4-methoxyphenyl)-1,3,5-triazin-2-amine]
IC50 [2]: 1.77 ± 0.05 µM | IC50 [3]: 9.89 ± 0.17 µM

Clc1ccc(Nc2nc(Cl)nc(Cl)n2)cc1 [1a, 4,6-Dichloro-N-(4-chlorophenyl)-1,3,5-triazin-2-amine]
IC50 [2]: 5.35 ± 1.05 µM | IC50 [3]: 13.5 ± 0.24 µM

Cc1ccc(Nc2nc(N3CCOCC3)nc(N3CCOCC3)n2)cc1 [3d, 4,6-Dimorpholino-N-(p-tolyl)-1,3,5-triazin-2-amine]
IC50 ([1]; Bos taurus, BAEC, 24 h): 0.57 ± 0.24 µM | IC50 [2]: 22.3 ± 1.49 µM | IC50 [3]: 16.3 ± 2.22 µM

From paper PMC11959361 (RSC Advances, 2025)
